A short description of series [1]: Half-life for disappearance of compound from dog whole blood. Format: ADME, organism-based, Canis lupus familiaris. A digest of the protocol:
(§1)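 Freshly collected whole blood, or 10% w/v brain homogenate in pH 7.4 phosphate buffer (ionic strength 0.15), was prewarmed to 37 °C. Compound was spiked from an 8 mM DMSO stock to 40 µM final. Timed samples were quenched in 8% DMSO/acetonitrile, centrifuged, filtered and analyzed by reversed-phase C8 HPLC with UV detection. K came from linear regression of log peak height versus time, with t1/2 derived from it. Values are mean ± SE of three determinations in different animal samples.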

Series [2] in a line: Half-life for disappearance of compound from rat 10% brain homogenate. Format: ADME. A digest of the protocol: as §1
The nature of series [3]: Half-life for disappearance of compound from rat whole blood. The class given is ADME, organism-based. A digest of the protocol: as §1
The species named for a further series is Canis familiaris. The series can be described thus: Pseudo first-order rate constant (K) for disappearance of compound from dog whole blood. The class given is ADME, organism-based, Canis lupus familiaris. A digest of the protocol: as §1
The species entered for series [4] is Rattus norvegicus. The series can be described thus: Pseudo first-order rate constant (K) for disappearance of compound from rat 10% brain homogenate. Format: ADME. A digest of the protocol: (§2)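 Freshly collected whole blood (rat trunk blood; rabbit) or 10% w/v brain homogenate made in pH 7.4 phosphate buffer (μ = 0.15), prewarmed to 37 °C. Compound added from 8 mM DMSO stock to a final 40 μM. Timed 0.3 mL samples were quenched in 8% DMSO/acetonitrile, centrifuged, filtered and analysed by reversed-phase C8 HPLC-UV. K came from linear regression of log peak height versus time; n=3 animal samples.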

Series [5] is described as follows: Pseudo first-order rate constant (K) for disappearance of compound from rat whole blood. Format: ADME, tissue-based. A digest of the protocol: as §2
Series [6] in a line: Half-life for disappearance of compound from human whole blood. Format: ADME, organism-based. A digest of the protocol: as §1
Series [7] in a line: Half-life for disappearance of compound from rabbit 10% brain homogenate. Format: ADME, Oryctolagus cuniculus. A digest of the protocol:
as §1

Series [8] in a line: Half-life for disappearance of compound from rabbit whole blood. The class given is ADME, organism-based, Oryctolagus cuniculus. A digest of the protocol: as §1
The species entered for a further series is Homo sapiens. The experiment in a line: Pseudo first-order rate constant (K) for disappearance of compound from human whole blood. Format: ADME, organism-based. A digest of the protocol:
as §1

Series [9] is filed under the species Oryctolagus cuniculus. The series can be described thus: Pseudo first-order rate constant (K) for disappearance of compound from rabbit 10% brain homogenate. Format: ADME. A digest of the protocol: as §2
Series [10] is filed under the species Oryctolagus cuniculus. The experiment in a line: Pseudo first-order rate constant (K) for disappearance of compound from rabbit whole blood. Format: ADME, organism-based. A digest of the protocol: as §2
The subject of series [11] is Rattus norvegicus. The series can be described thus: Concentration of compound in rat brain after intravenous injection of 20 mg/kg benzyl-penicillin after 60 min;Below detection limit. The class given is functional, organism-based. Also on record: dose 20 mg/kg. A digest of the protocol: (§3)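 Male Sprague-Dawley rats (200-250 g), conscious, received 60 µmol/kg (equimolar to 20 mg/kg benzylpenicillin) by tail-vein injection. Benzylpenicillin K was given in water/ethanol/propylene glycol, and the delivery systems in ethanol:propylene glycol 7:3, at 20 mg/mL. Rats were decapitated at set times (4-6 per point), with trunk blood heparinized and brain, kidney, liver and lung frozen. Benzylpenicillin was measured by disk microbioassay (Bacillus subtilis ATCC 6633) after >5-volume sterile-water dilution or homogenization, against matrix calibration curves; assay limit 0.05 µg/mL.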

The subject of series [12] is Rattus norvegicus. The experiment in a line: Concentration of compound in rat blood after intravenous injection of 20 mg/kg benzyl-penicillin after 1 min. Format: functional, organism-based. Also on record: dose 20 mg/kg. A digest of the protocol: as §3
In series [13] the test system is Rattus norvegicus. The experiment in a line: Concentration of compound in rat blood after intravenous injection of 20 mg/kg benzyl-penicillin after 10 min. The class given is functional, organism-based. Set-up: dose 20 mg/kg. A digest of the protocol:
as §3

Series [14] deals with Rattus norvegicus. The series can be described thus: Concentration of compound in rat blood after intravenous injection of 20 mg/kg benzyl-penicillin after 20 min. Set-up: dose 20 mg/kg. Format: functional, organism-based. A digest of the protocol: as §3
Series [15] concerns Rattus norvegicus. The series can be described thus: Concentration of compound in rat blood after intravenous injection of 20 mg/kg benzyl-penicillin after 3 min. Format: functional, organism-based. Set-up: dose 20 mg/kg. A digest of the protocol: as §3
The test system of series [16] is Rattus norvegicus. The series can be described thus: Concentration of compound in rat blood after intravenous injection of 20 mg/kg benzyl-penicillin after 40 min. Format: functional, organism-based. Set-up: dose 20 mg/kg. A digest of the protocol: as §3
Series [17] deals with Rattus norvegicus. The series can be described thus: Concentration of compound in rat blood after intravenous injection of 20 mg/kg benzyl-penicillin after 5 min. Set-up: dose 20 mg/kg. The class given is functional, organism-based. A digest of the protocol:
as §3

Series [18] has as its system Rattus norvegicus. The experiment in a line: Concentration of compound in rat blood after intravenous injection of 20 mg/kg benzyl-penicillin after 60 min. The class given is functional, organism-based. Also on record: dose 20 mg/kg. A digest of the protocol:
as §3

The subject of series [19] is Rattus norvegicus. The series can be described thus: Concentration of compound in rat brain after intravenous injection of 20 mg/kg benzyl-penicillin after 1 min. Format: functional, organism-based. Set-up: dose 20 mg/kg. A digest of the protocol:
as §3

The subject of series [20] is Rattus norvegicus. The experiment in a line: Concentration of compound in rat brain after intravenous injection of 20 mg/kg benzyl-penicillin after 10 min. Set-up: dose 20 mg/kg. The class given is functional, organism-based. A digest of the protocol:
as §3

Series [21] has as its system Rattus norvegicus. The experiment in a line: Concentration of compound in rat brain after intravenous injection of 20 mg/kg benzyl-penicillin after 20 min;Below detection limit. Format: functional, organism-based. Also on record: dose 20 mg/kg. A digest of the protocol: as §3
The subject of series [22] is Rattus norvegicus. The series can be described thus: Concentration of compound in rat brain after intravenous injection of 20 mg/kg benzyl-penicillin after 3 min. The class given is functional, organism-based. Set-up: dose 20 mg/kg. A digest of the protocol:
as §3

The test system of series [23] is Rattus norvegicus. The series can be described thus: Concentration of compound in rat brain after intravenous injection of 20 mg/kg benzyl-penicillin after 40 min;Below detection limit. The class given is functional, organism-based. Also on record: dose 20 mg/kg. A digest of the protocol:
as §3

In series [24] the test system is Rattus norvegicus. The experiment in a line: Concentration of compound in rat brain after intravenous injection of 20 mg/kg benzyl-penicillin after 5 min. Format: functional, organism-based. Set-up: dose 20 mg/kg. A digest of the protocol:
as §3

Usually half-life stands for the time in which the quantity being followed falls by half. A higher half-life goes with slow loss. As to `C[n+]1cc(C(=O)NCCOC(=O)C2N3C(=O)C(NC(=O)Cc4ccccc4)C3SC2(C)C)c2ccccc2c1.[I-]` (centres undefined), the half-life turned out to be 13.5 min in [1], 73.4 min in [2] and 6 min in series [3]. Further, the results for the K (in the series filed under Canis familiaris; in the series listed under Rattus norvegicus [4]; in series [5]) were 0.051 min⁻¹, 0.01 min⁻¹ and 0.115 min⁻¹, respectively.

For `CN1C=CCC(C(=O)OCOC(=O)C2N3C(=O)C(NC(=O)Cc4ccccc4)C3SC2(C)C)=C1` (centres undefined), the half-life in series [1] was found to be 3.6 min; in series [6] it was 15.9 min; in series [7], 4.3 min; in series [8] it was 0.8 min; in series [2], 0.6 min. In addition, the K in the series filed under Canis familiaris is 0.213 min⁻¹; in the series filed under Homo sapiens, 0.045 min⁻¹; in the series listed under Oryctolagus cuniculus [9], 0.166 min⁻¹; in the series listed under Oryctolagus cuniculus [10], 0.949 min⁻¹; in the series listed under Rattus norvegicus [4] it was 1.357 min⁻¹.

Consider `C[n+]1cccc(C(=O)OCCOC(=O)C2N3C(=O)C(NC(=O)Cc4ccccc4)C3SC2(C)C)c1.[I-]` (centres undefined), for which the half-life in series [1] came to 11.5 min; in series [6] it was 6.7 min; in series [7], 16.7 min; in [8], 2 min; in [2], 28.2 min; in series [3] it was 1.6 min. The K came to 0.061 min⁻¹ in the series filed under Canis familiaris; 0.105 min⁻¹ in the series filed under Homo sapiens; 0.043 min⁻¹ in the series listed under Oryctolagus cuniculus [9]; 0.33 min⁻¹ in the series filed under Oryctolagus cuniculus [10]; 0.025 min⁻¹ in the series filed under Rattus norvegicus [4]; 0.435 min⁻¹ in series [5].

For `CN1C=CCC(C(=O)NCCOC(=O)C2N3C(=O)C(NC(=O)Cc4ccccc4)C3SC2(C)C)=C1` (centres undefined), the half-life in series [1] came out at 5.7 min; in series [6] it was 19.4 min; in series [7] it was 4.6 min; in series [8], 1.3 min; in [2], 5.7 min; in [3] it was 0.3 min. Also, the K in the series filed under Canis familiaris is 0.123 min⁻¹; in the series listed under Homo sapiens it was 0.037 min⁻¹; in the series filed under Oryctolagus cuniculus [9] it was 0.152 min⁻¹; in the series listed under Oryctolagus cuniculus [10] it was 0.553 min⁻¹; in the series filed under Rattus norvegicus [4], 0.125 min⁻¹; in [5] it was 2.712 min⁻¹. Moreover, the Concentration result is “Below limit of detection” in the series on Rattus norvegicus [11]; 5 µg/mL in the series with Rattus norvegicus [12]; 4.9 µg/mL with Rattus norvegicus [13]; 0.8 µg/mL in the series on Rattus norvegicus [14]; 7.3 µg/mL in the series on Rattus norvegicus [15]; 0.3 µg/mL in the series with Rattus norvegicus [16]. Moreover, the Concentration was 3.8 µg/mL with Rattus norvegicus [17]; 0.2 µg/mL in the series with Rattus norvegicus [18]; 0.2 µg/mL in the series on Rattus norvegicus [19]; 0.1 µg/mL with Rattus norvegicus [20]; “Below limit of detection” in the series with Rattus norvegicus [21]; 0.3 µg/mL in the series on Rattus norvegicus [22]. In addition, the values for the Concentration entry with Rattus norvegicus [23] and in the series with Rattus norvegicus [24] were “Below limit of detection” and 0.2 µg/mL, respectively.

The record behind these values is ChEMBL document CHEMBL1124553, “Brain-specific chemical delivery systems for beta-lactam antibiotics. In vitro and in vivo studies of some dihydropyridine and dihydroisoquinoline derivatives of benzylpenicillin in rats” (J Med Chem, 1989).
